The source of these data is ChEMBL document CHEMBL1144328, “2,3-Diarylthiophenes as selective EP1 receptor antagonists” (Bioorg Med Chem Lett, 2005).

The target of data set [1] is T1, Prostaglandin E2 receptor EP1 subtype (Homo sapiens, UniProt P34995).
T1 sequence (P34995 whole entry): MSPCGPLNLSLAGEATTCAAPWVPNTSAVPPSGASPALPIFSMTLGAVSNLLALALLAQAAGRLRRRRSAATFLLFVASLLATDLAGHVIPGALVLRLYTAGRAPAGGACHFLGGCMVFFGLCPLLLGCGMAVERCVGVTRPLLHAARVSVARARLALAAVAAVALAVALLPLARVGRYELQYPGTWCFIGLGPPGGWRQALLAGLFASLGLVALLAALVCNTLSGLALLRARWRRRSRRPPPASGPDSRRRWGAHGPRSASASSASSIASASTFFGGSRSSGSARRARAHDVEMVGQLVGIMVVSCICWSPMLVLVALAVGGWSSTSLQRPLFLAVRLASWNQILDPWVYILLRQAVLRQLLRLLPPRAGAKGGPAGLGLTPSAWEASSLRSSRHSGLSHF
Put plainly: Binding affinity against Prostaglandin E receptor in presence of 2% human serum albumin.

Data set [2] in a line: Half life of compound in rat. In kind it is ADME. To be noted: in vivo.
Data set [3] has as its target T1, Prostaglandin E2 receptor EP1 subtype. Description: Binding affinity against Prostaglandin E receptor was determined in human.
Data set [4] addresses T2, Thromboxane A2 receptor (Homo sapiens, UniProt P21731).
T2 sequence (P21731 whole entry): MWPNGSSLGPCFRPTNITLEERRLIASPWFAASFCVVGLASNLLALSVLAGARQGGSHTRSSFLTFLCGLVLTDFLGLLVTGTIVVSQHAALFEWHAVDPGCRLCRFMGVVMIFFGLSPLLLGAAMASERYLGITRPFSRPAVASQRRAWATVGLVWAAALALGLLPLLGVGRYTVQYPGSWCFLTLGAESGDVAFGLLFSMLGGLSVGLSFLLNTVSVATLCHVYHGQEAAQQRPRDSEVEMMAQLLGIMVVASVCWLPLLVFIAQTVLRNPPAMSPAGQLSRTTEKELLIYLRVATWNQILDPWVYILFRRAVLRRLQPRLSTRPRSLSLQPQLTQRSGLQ
Put plainly: Binding affinity against human Prostanoid TP receptor.

Data set [5] can be described thus: Bioavailability of compound in rat. The conditions noted are these: in vivo. In kind it is ADME, organism-based.
Data set [6] concerns the target T3, Prostaglandin E2 receptor EP1 subtype (Rattus norvegicus, UniProt P70597).
T3 sequence (P70597 whole entry): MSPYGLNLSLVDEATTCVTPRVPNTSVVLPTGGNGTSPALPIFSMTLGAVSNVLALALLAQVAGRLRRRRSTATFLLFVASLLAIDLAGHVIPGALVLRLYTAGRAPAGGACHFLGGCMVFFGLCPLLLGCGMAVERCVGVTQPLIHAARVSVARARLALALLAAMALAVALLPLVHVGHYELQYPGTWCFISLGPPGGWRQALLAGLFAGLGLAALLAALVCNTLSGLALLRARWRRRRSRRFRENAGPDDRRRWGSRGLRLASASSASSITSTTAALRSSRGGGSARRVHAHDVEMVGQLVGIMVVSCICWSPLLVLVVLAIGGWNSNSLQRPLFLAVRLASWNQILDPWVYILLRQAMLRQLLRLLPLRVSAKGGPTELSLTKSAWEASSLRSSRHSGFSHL
Description: Binding affinity towards Prostaglandin E receptor was determined in rat.

The target of data set [7] is T4, Prostaglandin E2 receptor EP1 subtype (Homo sapiens) (UniProt P34995).
T4 sequence (whole entry): T1 sequence (P34995 whole entry)
Put plainly: Inhibitory activity against Prostaglandin E receptor in functional cell based assay. Put shortly: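 HEK293 cells stably expressing human EP1, grown with hygromycin B and G418 at 37 °C and 6% CO2, seeded one day before, then loaded with FLIPR no-wash dye for 1 h at 37 °C in HBSS/20 mM HEPES pH 7.4. FLIPR fluorescence read after a 10 min antagonist preincubation and 5 min PGE2. PGE2 curves (0.001–30 µM) run alone and at three fixed antagonist concentrations; Kb reported.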

A short description of data set [8]: Maximum plasma concentration of compound in rat at 4 h. Type of data set: ADME, organism-based.

As usually defined, the Ki is the dissociation constant of the complex between target and ligand, obtained from inhibition or displacement. As usually defined, the half-life is the time in which the quantity being followed falls by half. Turning to `OC(c1cncc(-c2sccc2-c2cc(Cl)ccc2OCc2ccccc2)c1)C(F)(F)F` (stereo not given), the results for the Ki in data set [1], in data set [3] and in data set [4] were 6 nM, 3 nM and 120 nM, respectively. Also, the half-life in data set [2] was 1 h.
A word on the bioavailability: it is the share of a dose that reaches the circulation, judged against a reference dose that is usually intravenous. The Cmax is the peak of the concentration-time curve. For the molecule `O=C(O)c1cccc(-c2sccc2-c2cc(Cl)ccc2OCc2ccccc2)n1`, the Ki was 280 nM in data set [1], 6 nM in data set [3], 12 nM in data set [6] and 140 nM in data set [4]. Further, the bioavailability in data set [5] stood at 73%. This molecule had a half-life in data set [2] of 4 h. This molecule also yielded a Kb in data set [7] of 1 nM. The Cmax in data set [8] was found to be 20 µM.
`O=S(=O)(Cc1ccccc1)Nc1cccc(-c2sccc2-c2cc(Cl)ccc2OCc2ccccc2)c1`: the Ki was 72 nM in data set [1], 52 nM in data set [3] and over 21000 nM in data set [4]. The same molecule registered a half-life in data set [2] of under 1 h.
In the case of `OC(O)(c1cncc(-c2sccc2-c2cc(Cl)ccc2OCc2ccccc2)c1)C(F)(F)F`, the results for the Ki in data set [1], in data set [3] and in data set [4] were 5 nM, 4 nM and 220 nM, respectively. Moreover, the half-life in data set [2] is 2 h. Further, the Kb in data set [7] was determined as 70 nM.
On the same counts, the results for `O=C(O)Cc1cccc(-c2sccc2-c2cc(Cl)ccc2OCc2ccccc2)c1` are 220 nM, 15 nM, 150 nM, 3 h and 66 nM.
As for `O=C(O)c1cccc(-c2sccc2-c2cc(Cl)ccc2OCc2ccccc2)c1`, the values for the Ki in data set [1], in data set [3] and in data set [4] were 70 nM, 4 nM and 100 nM, respectively. This molecule came in with a half-life in data set [2] of under 0.5 h. In addition, in data set [7], the Kb came out at 7 nM.
Consider `O=C(O)c1cncc(-c2sccc2-c2cc(Cl)ccc2OCc2ccccc2)c1`, for which the Ki in data set [1] was 90 nM; in data set [3], 3 nM; in data set [4], 230 nM. The molecule also came in with a half-life in data set [2] of under 0.5 h. Further, the Kb in data set [7] was determined as 4 nM.
On the same counts, the results for `CC(NC(=O)c1cccc(-c2sccc2-c2cc(Cl)ccc2OCc2ccccc2)c1)c1cccnc1` (stereo not given) are 17 nM, 9 nM, 1200 nM, under 1 h and 97 nM.
Take `O=C(Cc1ccccc1)Nc1cccc(-c2sccc2-c2cc(Cl)ccc2OCc2ccccc2)c1`: the Ki in data set [1] was 5 nM; in data set [3] it was 4 nM; in data set [4], over 21000 nM. The molecule also returned a half-life in data set [2] of under 1 h.
With `OC(c1cncc(-c2sccc2-c2cc(Cl)ccc2OCc2ccccc2)c1)(C(F)(F)F)C(F)(F)F`, the results for the Ki in data set [3] and in data set [4] were 260 nM and 200 nM, respectively.
As to `NS(=O)(=O)c1cccc(-c2ccsc2-c2cc(Cl)ccc2OCc2ccccc2)c1`, the Ki in data set [1] amounted to 18 nM; in data set [3], 8 nM; in data set [4], 390 nM. In data set [2], the half-life was 2 h. The molecule also came in with a Kb in data set [7] of 100 nM.
For `N#CC(O)c1cncc(-c2sccc2-c2cc(Cl)ccc2OCc2ccccc2)c1` (stereo not given), the figures for the Ki in data set [1], in data set [3] and in data set [4] were 160 nM, 23 nM and 360 nM, respectively.
